Paper PMC3276691 (Journal of Medicinal Chemistry, 2012)

Key:
TLR8 [1] = experiment: Inhibition of TLR8-mediated cytokine and chemokine production in hPBMCs; format: cell-based, human; settings: 12 h, proinflammatory cytokines (Fig. 4)
TLR8 [2] = experiment: Schild plot analysis of inhibition of TLR8-induced activation; format: cell-based, human; settings: CL075 TLR8-specific agonist, checker-board format
TLR7 [3] = experiment: Schild plot analysis of inhibition of TLR7-induced activation; format: cell-based, human; settings: imidazoquinoline TLR7-specific agonist, checker-board format
TLR7 [4] = experiment: Inhibition of TLR7-mediated cytokine and chemokine production in hPBMCs; format: cell-based; settings: Homo sapiens, 12 h, read-out: IC50, inhibition of TLR7-induced cytokine and chemokine release
[5] = test system: human peripheral blood mononuclear cells; experiment: IFN-α induction in human PBMCs; format: cell-based; settings: hPBMCs, 12 h, graded concentrations
Procedure, shortened: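 PBMCs from healthy donors, isolated by Ficoll-Hypaque gradient centrifugation and stimulated with graded concentrations of test compound for 12 h. Supernatants collected by centrifugation and diluted 1:20. IFN-α measured in triplicate by high-sensitivity human IFN-α-specific ELISA.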

Row | SMILES | Inhibition of TNF-α and IL-1β production (TLR8 [1]) | Schild plot slope, TLR8 inhibition (TLR8 [2]) | Schild plot slope, TLR7 inhibition (TLR7 [3]) | IC50 (TLR7 [4]) [nM] | IFN-α induction [5]
1 | CCN(CC)CCCC(C)Nc1ccnc2cc(Cl)ccc12 (stereo not drawn) [Chloroquine, chloroquine, reference compound] | feeble inhibitor |  |  |  | 
2 | Nc1nc2ccccc2c2c1nc(CCCc1nc3c(N)nc4ccccc4c3n1Cc1ccccc1)n2Cc1ccccc1 [Compound 4a, 2,2′-(propane-1,3-diyl)bis(1-benzyl-1H-imidazo[4,5-c]quinolin-4-amine)] | potently inhibits | 0.51 | 1.12 | 50 to 300 | 
3 | CCCCc1nc2c(N)nc3ccccc3c2n1Cc1ccc(CNC(=O)CCCCCCCCCCC(=O)NCc2ccc(Cn3c(CCCC)nc4c(N)nc5ccccc5c43)cc2)cc1 [Compound 10c] |  |  |  |  | most potent
